Screening results as filed in PubChem.
Only some compounds are listed: those with a hit (about 2.9% of all), similar ones and a draw of the others.
TRPC4 agonist: TRPC4 (mouse) channel activation; AID 2237; 310,000 tested, 0.49% active; HEK293 TRPC4beta/mu-opioid, Fluo4 calcium fluorescence; stronger effect = higher value; Q9QUQ5; B-score at 10 µM;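 active = B-score above 5 SD of library B-scores, and initial fluorescence ratio not above library mean plus 5 SD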;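 note: positive B-score marks a calcium rise read as TRPC4 activation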
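System – HEK293 cells stably co-expressing mouse TRPC4beta and mu-opioid receptor · Signal – Fluo4 calcium-sensitive dye fluorescence, kinetic, 1 Hz baseline · Benchmarks – buffer (low) and maximal DAMGO (high) · Read-out – B score of integrated fluorescence ratio per well · Incubation – dye loading 45 min room temperature, 110 s kinetic read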
TRPC4 block: TRPC4 (mouse) channel inhibition; Q9QUQ5; HEK293 TRPC4beta/mu-opioid, DAMGO-evoked Fluo4 calcium flux; stronger effect = lower value; B-score at 10 µM; 300,000 tested, 0.39% active;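 active = B-score over 3 SD under the library average, no early fluorescence shift, positive overall ratio signal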
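Test system – stable TRPC4beta/mu-opioid receptor HEK293 cells · Probe or stimulus – DAMGO, a submaximal dose followed by a maximal one · Dosing – one concentration per compound · Signal – Fluo4 calcium fluorescence by kinetic imaging, 5 s 1 Hz baseline · Evaluation – per-well B score of integrated baseline-normalized Fluo4 ratio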
TRPC6 inhibitor: inhibitors of mouse TRPC6 channel. Q61143. HEK293-TRPC6, membrane potential dye, ACh-evoked depolarization; stronger effect = lower value. B-score at 10 µM. 310,000 tested, 1.1% active;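 active = B-score under library mean minus 3 SD, initial fluorescence not abnormally high, positive integrated signal ratio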;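 note: B-score derived from integrated fluorescence ratio over the kinetic read; more negative B-score means stronger inhibition of depolarization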
Target sequence (Q61143 whole entry, looked up): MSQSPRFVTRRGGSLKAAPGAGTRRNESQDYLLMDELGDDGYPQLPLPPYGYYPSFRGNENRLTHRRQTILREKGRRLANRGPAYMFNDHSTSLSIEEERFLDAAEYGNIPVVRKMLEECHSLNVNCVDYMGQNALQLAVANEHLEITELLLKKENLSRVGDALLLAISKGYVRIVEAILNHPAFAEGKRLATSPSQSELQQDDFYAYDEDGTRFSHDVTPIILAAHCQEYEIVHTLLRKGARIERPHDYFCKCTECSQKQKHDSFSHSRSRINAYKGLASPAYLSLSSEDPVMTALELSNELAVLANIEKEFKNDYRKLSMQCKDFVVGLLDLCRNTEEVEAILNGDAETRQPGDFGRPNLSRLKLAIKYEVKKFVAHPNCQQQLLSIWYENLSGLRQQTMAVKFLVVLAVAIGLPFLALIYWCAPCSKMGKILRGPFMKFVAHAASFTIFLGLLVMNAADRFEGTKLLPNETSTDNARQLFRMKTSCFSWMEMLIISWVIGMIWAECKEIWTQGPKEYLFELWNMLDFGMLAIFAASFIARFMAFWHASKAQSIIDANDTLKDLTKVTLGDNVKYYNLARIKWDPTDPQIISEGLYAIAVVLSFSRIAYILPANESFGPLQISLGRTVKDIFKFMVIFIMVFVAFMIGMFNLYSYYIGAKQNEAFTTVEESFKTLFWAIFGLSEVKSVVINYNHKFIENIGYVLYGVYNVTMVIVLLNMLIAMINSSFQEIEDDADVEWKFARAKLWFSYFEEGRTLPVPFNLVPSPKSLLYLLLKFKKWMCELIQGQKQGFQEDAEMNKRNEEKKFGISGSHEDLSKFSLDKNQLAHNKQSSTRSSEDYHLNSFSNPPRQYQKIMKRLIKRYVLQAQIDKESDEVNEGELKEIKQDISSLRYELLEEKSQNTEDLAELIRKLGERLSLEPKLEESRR
Kir21 inh: blocks the mouse Kir2.1 inward-rectifier potassium channel | P35561 | HEK293-Kir2.1, FluxOR thallium flux fluorescence; stronger effect = lower value | B-score at 10 µM | 310,000 tested, 0.85% active | AID 1672;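 active = fluorescence ratio B-score at or below minus 3 SD of library scores, with starting-brightness B-score within 2 SD, cut at about -4.2 in these data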;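 note: channel flux triggered by added potassium and thallium sulfate stimulus; B-score of peak minus minimum fluorescence over baseline after thallium stimulus; more negative B-score means stronger Kir2.1 block with less thallium influx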
TRPC6 activator: activates the mouse TRPC6 cation channel; AID 2550; B-score at 10 µM; Q61143; 310,000 tested, 0.13% active; HEK293-TRPC6 membrane potential dye fluorescence; stronger effect = higher value;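 active = B-score of the integrated fluorescence ratio above library mean plus 3 SD, and starting fluorescence ratio within library mean plus 5 SD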;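 note: higher score means more depolarization so channel activation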
TRPC4 PAM: allosterically enhances the mouse TRPC4 cation channel | AID 2227 | B-score at 10 µM | Q9QUQ5 | 310,000 tested, 0.42% active | HEK293 TRPC4beta/mu-opioid, DAMGO EC20, Fluo-4 Ca2+ flux; stronger effect = higher value;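 active = B-score of calcium response area above 5 SD of library B-scores, with initial fluorescence ratio within 5 SD of library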
TRPC4 sel inh 2: second selectivity test of TRPC6 inhibitors: effect on mouse TRPC4. shares compounds with TRPC6 inhibitor. HEK293 TRPC4/MOR, membrane potential dye fluorescence; channel activated by saturating DAMGO dose. inhibition, % at 10 µM. 920 tested, 42% active. AID 2776;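 active = compounds whose fluorescence signal differed from control wells by over 3 SD, either direction, in both duplicate plates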
TRPC4 spec: selectivity of TRPC6 inhibitors: effect on mouse TRPC4; shares compounds with TRPC6 inhibitor; activity change, negative = inhibition, % at 10 µM; HEK293 TRPC4/mu-opioid, membrane potential fluorescence; 920 tested, 61% active;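 active = rise or fall in signal beyond 3 SD of buffer-only wells in both replicate plates, either sign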;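 note: integrated kinetic ratio of fluorescence range over baseline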
HEK293 MPD ctr 2-1: second counter-screen for TRPC6 inhibitors: parental HEK293 cells; signal change vs control, % at 10 µM; 920 tested, 31% active; parental HEK293 membrane potential dye fluorescence; maximal acetylcholine challenge after compound addition; shares compounds with TRPC6 inhibitor;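 active = membrane potential signal moving either way by over 3 SD of the maximum-effect control, in both duplicate plates, meaning non-specific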
HEK293 MPD ctr-1: counter-screen for TRPC6 inhibitors: effect in parental HEK293 cells. shares compounds with TRPC6 inhibitor. parental HEK293 membrane potential dye fluorescence. membrane potential signal change, % at 10 µM. 920 tested, 60% active;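 active = membrane potential signal shifting up or down by more than 3 SD of buffer-only wells, on both duplicate plates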
HEK293 MPD ctr-2: parental HEK293 nonspecific activity of TRPC6 modulators; shares compounds with TRPC6 inhibitor; membrane potential dye fluorescence; membrane potential signal change, % at 10 µM; 2,400 tested, 51% active; AID 488924;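 active = membrane potential signal moves up or down beyond 5 SD from buffer-only wells, on both duplicate plates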
HEK293 MPD ctr 2-2: parental HEK293 nonspecific activity of TRPC6 modulators, second screen. inhibition, % at 10 µM. membrane potential dye fluorescence; after compound, maximal acetylcholine stimulation. 2,400 tested, 14% active. shares compounds with TRPC6 inhibitor;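 active = membrane potential signal drops by more than 5 SD from the mean control signal, in both duplicate plates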
TRPC4 ctr mod: selectivity of TRPC6 modulators against mouse TRPC4; shares compounds with TRPC6 inhibitor; HEK293 TRPC4/mu-opioid, membrane potential fluorescence; percent change from control (negative = decrease, positive = increase), % at 10 µM; 2,400 tested, 69% active;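 active = membrane potential signal moved up or down beyond 5 SD of buffer control wells, in both duplicate plates, actives on both sides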
TRPC4 ctr inh 2: mouse TRPC4 off-target activity of TRPC6 modulators, second screen. shares compounds with TRPC6 inhibitor. HEK293 TRPC4/mu-opioid, membrane potential dye fluorescence; stimulated with maximal-effect DAMGO. inhibition, % at 10 µM. 2,400 tested, 55% active;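 active = drop in membrane potential signal beyond 5 SD of the control wells in both duplicate plates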;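 note: TRPC4 counter screen for TRPC6 hits run under conditions tuned for TRPC6 not TRPC4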
TRPC6 block conf: mouse TRPC6 inhibitor confirmation; shares compounds with TRPC6 inhibitor; 3,300 tested, 43% active; HEK293-TRPC6, membrane potential dye, ACh-evoked depolarization; inhibition, % at 10 µM;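 active = fluorescence ratio falls more than 5 SD below the full-stimulation control mean, in both duplicate runs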;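 note: integrated fluorescence ratio of peak minus minimum over baseline after agonist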
TRPC6 act conf: mouse TRPC6 activator confirmation. activation, % at 10 µM. 2,800 tested, 11% active. shares compounds with TRPC6 inhibitor. HEK293-TRPC6 membrane potential dye fluorescence, FDSS;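 active = ratio signal rise beyond 5 SD above unstimulated control wells' mean, seen in both duplicate runs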
Large screens that a line does not name were inactive (follow-up assays come after a bar, where shown).

Cc1cccc(NC(=O)CSc2nnc(Cc3ccccc3)o2)c1	none
CCN(CC)S(=O)(=O)c1ccc(NC(=O)c2nc3nc(C)cc(C)n3n2)cc1	none
CCCN1CCN(CCCNC(=O)c2cc3c(s2)-c2c(C)cccc2OC3)CC1	none
COc1ccc(CCn2c(=N)c(C(=O)NC3CCCC3)cc3c(=O)n4ccccc4nc32)cc1OC	TRPC6 inhibitor -5.2 | HEK293 MPD ctr-2 -154% | HEK293 MPD ctr 2-2 inactive | TRPC4 ctr mod -33% | TRPC4 ctr inh 2 52% | TRPC6 block conf 42% | TRPC6 act conf inactive
Cc1ccc(C)c(Nc2nc(N)c3ccccc3n2)c1	TRPC6 inhibitor -16 | TRPC4 sel inh 2 18% | TRPC4 spec -30% | HEK293 MPD ctr 2-1 -3.0% | HEK293 MPD ctr-1 -269% | TRPC6 block conf 90% | TRPC6 act conf inactive
Cc1ccc(-c2nnc(CSc3nc(C(C)C)nc4sc(C)c(C)c34)o2)cc1	TRPC6 inhibitor -5.55 | HEK293 MPD ctr-2 inactive | HEK293 MPD ctr 2-2 inactive | TRPC4 ctr mod inactive | TRPC4 ctr inh 2 inactive | TRPC6 block conf inactive | TRPC6 act conf inactive
Cc1ccc(CNc2nc(-c3cccs3)nc3ccccc23)cc1	none
Cc1cc(N2CCOCC2)nc2ccc(NC(=O)CCC(=O)N3CCN(c4ccccc4F)CC3)cc12	TRPC6 inhibitor -6.6 | HEK293 MPD ctr-2 -67% | HEK293 MPD ctr 2-2 inactive | TRPC4 ctr mod -16% | TRPC4 ctr inh 2 inactive | TRPC6 block conf inactive | TRPC6 act conf inactive
COc1ccc(Cl)cc1Nc1nc(N)c2ccccc2n1	TRPC6 inhibitor -11 | TRPC4 sel inh 2 46% | TRPC4 spec -20% | HEK293 MPD ctr 2-1 inactive | HEK293 MPD ctr-1 -185% | TRPC6 block conf 81% | TRPC6 act conf inactive
CCOC(=O)CC(NC(=O)c1cc2cccc(OC)c2oc1=O)c1cccc([N+](=O)[O-])c1 (stereo unspecified)	none
CCCC(=O)N1CCN(c2ccc(NC(=O)c3cccs3)cc2)CC1	none
Cc1cc(N2CCCC2)nc2ccc(NC(=S)NCCCN3CCC(C)CC3)cc12	TRPC6 inhibitor -7.2 | TRPC4 sel inh 2 76% | TRPC4 spec -14% | HEK293 MPD ctr 2-1 18% | HEK293 MPD ctr-1 -192% | TRPC6 block conf inactive | TRPC6 act conf inactive
O=C(COC(=O)c1cc[n+]([O-])cc1)Nc1ccc(Cl)cc1[N+](=O)[O-]	TRPC6 inhibitor -5.99 | HEK293 MPD ctr-2 -168.0% | HEK293 MPD ctr 2-2 inactive | TRPC4 ctr mod -36.5% | TRPC4 ctr inh 2 inactive | TRPC6 block conf inactive | TRPC6 act conf inactive
COc1ccc(S(=O)(=O)NNC(=S)NCCc2ccccc2)c(OC)c1	none
Cc1ccc(-c2nc(NCCN3CCOCC3)c3ccccc3n2)cc1	TRPC6 inhibitor -6.2 | HEK293 MPD ctr-2 -210% | HEK293 MPD ctr 2-2 inactive | TRPC4 ctr mod -38% | TRPC4 ctr inh 2 74% | TRPC6 block conf 62% | TRPC6 act conf inactive
O=C(COc1ccc2ccccc2c1CN1CCOCC1)N1CCc2ccccc21	TRPC6 inhibitor -7.2 | TRPC4 sel inh 2 26% | TRPC4 spec inactive | HEK293 MPD ctr 2-1 inactive | HEK293 MPD ctr-1 1.3% | TRPC6 block conf 88% | TRPC6 act conf inactive
CCOc1ccc(S(=O)(=O)N(CC(=O)N/N=C/c2ccc(-c3ccc([N+](=O)[O-])cc3)o2)c2ccccc2)cc1	TRPC6 inhibitor -5.1 | HEK293 MPD ctr-2 inactive | HEK293 MPD ctr 2-2 inactive | TRPC4 ctr mod inactive | TRPC4 ctr inh 2 inactive | TRPC6 block conf inactive
Cc1cc2oc3cc(NCCC4CCCN4C)ccc3c(=O)c2cc1C (stereo unspecified)	TRPC6 inhibitor -5.93 | HEK293 MPD ctr-2 inactive | HEK293 MPD ctr 2-2 84.0% | TRPC4 ctr mod -11.0% | TRPC4 ctr inh 2 76.5% | TRPC6 block conf 49.5% | TRPC6 act conf inactive
Cc1cccc(CCNC(=O)COc2cc(=O)n(C)c3ccccc23)c1	none
CCOCCn1c(SC(C)C(C)=O)nc2c1c(=O)[nH]c(=O)n2C (stereo unspecified)	none
CCOc1ccc(OCc2ccc(C(=O)N3CCCC3)o2)cc1	none
COc1ccc(N(CC(=O)Nc2ccccc2C(=O)N2CCCC2)S(C)(=O)=O)cc1	none
O=c1[nH]c2c(s1)C(c1ccco1)C1C3CCC(C3)C1S2 (stereo unspecified)	none
Cc1cccc(N(C(=O)CNC(=O)c2ccco2)C(C(=O)NC2CCCC2)c2cccnc2)c1C (stereo unspecified)	none
CN1CCN(C(=O)c2ccc(Cn3cc(Cl)cn3)o2)CC1	none
Nc1nc(Nc2cccc(F)c2)nc2ccccc12	TRPC6 inhibitor -13 | TRPC4 sel inh 2 22% | TRPC4 spec -33% | HEK293 MPD ctr 2-1 -37% | HEK293 MPD ctr-1 -493% | TRPC6 block conf 90% | TRPC6 act conf inactive
